According to ChEMBL document CHEMBL3108780, “Synthesis, characterization, cytotoxicity and antibacterial activity of an anthracenyl-linked bis(pyrazolyl)methane ligand and its zinc(II) complexes” (Eur J Med Chem, 2014):
≈ marks a conversion by molar mass, not a printed value.

Columns and labels:
Escherichia coli = experiment: Antibacterial activity against Escherichia coli ATCC 35218 after 24 hrs by MTT assay; assay type: functional; conditions: ATCC 35218, 24 h
Outline: (§1)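 Broth microdilution per CLSI; compounds dissolved in DMSO (stock […]) and serially diluted in sterilized liquid medium (50% v/v DMSO in PBS). Inoculum about 10^5 cfu/mL, incubated 37 °C for 24 h. Growth read colorimetrically with MTT dye, OD at 550 nm; MIC50 determined.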

Pseudomonas putida = experiment: Antibacterial activity against Pseudomonas putida ATCC 49128 after 24 hrs by MTT assay; assay type: functional; conditions: ATCC 49128, 24 h; outline: as §1
Staphylococcus aureus = experiment: Antibacterial activity against Staphylococcus aureus ATCC 25923 after 24 hrs by MTT assay; assay type: functional; conditions: ATCC 25923, 24 h; outline: as §1
Bacillus spizizenii = experiment: Antibacterial activity against Bacillus subtilis ATCC 6633 after 24 hrs by MTT assay; assay type: functional; conditions: ATCC 6633, 24 h; outline: as §1
MDA-MB-435 = experiment: Cytotoxicity against human MDA-MB-435 cells after 48 hrs by MTT assay; assay type: functional, cell-based; conditions: MDA-MB-435, 48 h
Outline: (§2)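 Cells seeded at 2 × 10^4 cells/mL, preincubated 24 h at 37 °C, 5% CO2. Compounds from DMSO mother solutions diluted in complete medium (DMSO ≤0.1%), added at pre-set concentrations with 5-fluorouracil and cisplatin as references. 48 h exposure, then MTT (2.5 mg/mL in PBS) 4 h, SDS/isobutanol/HCl solubilisation overnight, OD 570 nm. Triplicate wells, assays repeated ≥3 times; IC50.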

A549 = experiment: Cytotoxicity against human A549 cells after 48 hrs by MTT assay; assay type: functional, cell-based; conditions: A549, 48 h; outline: as §2
Huh-7 = experiment: Cytotoxicity against human HuH7 cells after 48 hrs by MTT assay; assay type: functional, cell-based; conditions: Huh-7, 48 h; outline: as §2

## c1ccc2c(C(n3cccn3)n3cccn3)c3ccccc3cc2c1
Escherichia coli
  MIC50: 4.8 µg/mL (≈ 14.8 µM)
Pseudomonas putida
  MIC50: 1.54 µg/mL (≈ 4.76 µM)
Staphylococcus aureus
  MIC50: 2.13 µg/mL (≈ 6.57 µM)
Bacillus spizizenii
  MIC50: 3.26 µg/mL (≈ 10 µM)
MDA-MB-435
  IC50: 23.8 µg/mL (≈ 73.3 µM)
A549
  IC50: 9.77 µg/mL (≈ 30.1 µM)
Huh-7
  IC50: 28 µg/mL (≈ 86.2 µM)

## O=C(N[C@H](CO)[C@H](O)c1ccc([N+](=O)[O-])cc1)C(Cl)Cl [CHLORAMPHENICOL]
Escherichia coli
  MIC50: 3.04 µg/mL (≈ 9.41 µM)
Pseudomonas putida
  MIC50: 0.182 µg/mL (≈ 0.563 µM)
Staphylococcus aureus
  MIC50: 0.499 µg/mL (≈ 1.54 µM)
Bacillus spizizenii
  MIC50: 1.25 µg/mL (≈ 3.88 µM)

## O=c1[nH]cc(F)c(=O)[nH]1 [FLUOROURACIL]
MDA-MB-435
  IC50: 25.6 µg/mL (≈ 197 µM)
A549
  IC50: 24.9 µg/mL (≈ 191 µM)
Huh-7
  IC50: 20 µg/mL (≈ 154 µM)
